Laboratory results: ChEMBL document CHEMBL1147105, “In vitro and in vivo activities of PD 0305970 and PD 0326448, new bacterial gyrase/topoisomerase inhibitors with potent antibacterial activities versus multidrug-resistant gram-positive and fastidious organism groups” (2007)
Values after ≈ are worked out from the molar mass of the structure shown.

Legend:
Type in all cases: functional
Enterococcus faecium = assay: Antibacterial activity against VanA-resistant Enterococcus faecium
Procedure, shortened: (§1)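 Broth microdilution MIC per CLSI guidelines, incubated at 35°C. Cation-adjusted Mueller-Hinton broth for nonfastidious organisms and staphylococci. Streptococci tested in the same broth with 3% lysed horse blood. Anaerobes tested in supplemented Brucella broth inside an anaerobe chamber (5% CO2, 5% H2, 90% N2), read after 48 h. Strains were mainly recent clinical isolates with confirmed identity.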

Listeria monocytogenes = assay: Antibacterial activity against Listeria monocytogenes
Procedure, shortened: (§2)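 Broth microdilution MIC following CLSI guidelines, in cation-adjusted Mueller-Hinton broth containing 3% lysed horse blood, incubated at 35°C. Clinical isolates with identity confirmed. Reported as MIC range, MIC50 and MIC90.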

Legionella pneumophila = assay: Antibacterial activity against Legionella pneumophila
Procedure, shortened: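 Broth microdilution MIC per CLSI guidelines, run in buffered yeast extract α-ketoglutarate broth at 35°C and read after 48 h.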

Klebsiella aerogenes = assay: Antibacterial activity against Enterobacter aerogenes
Procedure, shortened: (§3)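 Broth microdilution MIC following CLSI guidelines, in cation-adjusted Mueller-Hinton broth, incubated at 35°C. Recent clinical isolates and reference strains, with identity confirmed by automated and standard microbiological methods. Results reported as MIC range, MIC50 and MIC90.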

Enterobacter cloacae = assay: Antibacterial activity against Enterobacter cloacae; procedure, shortened: as §3
Klebsiella pneumoniae [1] = assay: Antibacterial activity against Klebsiella pneumoniae; procedure, shortened: as §3
Klebsiella pneumoniae [2] = assay: Antibacterial activity against beta-lactamase positive Klebsiella pneumoniae
Procedure, shortened: (§4)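 MIC by CLSI broth microdilution for nonfastidious organisms, in cation-adjusted Mueller-Hinton broth incubated at 35°C.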

Morganella morganii = assay: Antibacterial activity against Morganella morganii; procedure, shortened: as §3
Proteus mirabilis = assay: Antibacterial activity against Proteus mirabilis; procedure, shortened: as §3
Burkholderia cepacia = assay: Antibacterial activity against Burkholderia cepacia; procedure, shortened: as §3
Pseudomonas aeruginosa = assay: Antibacterial activity against Pseudomonas aeruginosa; procedure, shortened: as §3
[3] = test system: Stenotrophomonas maltophilia; assay: Antibacterial activity against Stenotrophomonas maltophilia; procedure, shortened: as §3
Fusobacterium sp. = assay: Antibacterial activity against Fusobacterium sp.
Procedure, shortened: (§5)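 Anaerobic broth microdilution MIC following CLSI guidelines, in supplemented Brucella broth. Run in an anaerobe chamber under 5% CO2, 5% H2 and 90% N2 at 35°C, and read after 48 h. Reported as MIC range, MIC50 and MIC90.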

[4] = test system: Peptostreptococcus anaerobius; assay: Antibacterial activity against Peptostreptococcus anaerobius; procedure, shortened: as §5
[5] = test system: Peptoniphilus asaccharolyticus; assay: Antibacterial activity against Peptostreptococcus asaccharolyticus; procedure, shortened: as §5
Streptococcus pyogenes = assay: Antibacterial activity against Streptococcus pyogenes
Procedure, shortened: (§6)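 Broth microdilution MIC following CLSI guidelines, in cation-adjusted Mueller-Hinton broth with 3% lysed horse blood. Plates incubated at 35°C. Clinical isolates and reference strains, with identity confirmed by standard microbiological methods.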

Clostridioides difficile = assay: Antibacterial activity against Clostridium difficile; procedure, shortened: as §5
[6] = test system: Bacteroides thetaiotaomicron; assay: Antibacterial activity against Bacteroides thetaiotaomicron; procedure, shortened: as §5
Staphylococcus aureus = assay: Antibacterial activity against oxacillin-resistant Staphylococcus aureus; procedure, shortened: as §1
[7] = test system: Staphylococcus epidermidis; assay: Antibacterial activity against oxacillin-susceptible Staphylococcus epidermidis; procedure, shortened: as §4
[8] = test system: Staphylococcus saprophyticus; assay: Antibacterial activity against Staphylococcus saprophyticus; procedure, shortened: as §3
Staphylococcus warneri = assay: Antibacterial activity against Staphylococcus warneri; procedure, shortened: as §3
Alloiococcus otitis = assay: Antibacterial activity against Alloiococcus otitidis
Procedure, shortened: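 MIC by broth microdilution following CLSI guidelines, in cation-adjusted Mueller-Hinton broth with 3% lysed horse blood. Incubated at 35°C and read after 48 h. Reported as MIC range, MIC50 and MIC90.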

Streptococcus agalactiae = assay: Antibacterial activity against Streptococcus agalactiae; procedure, shortened: as §2
Streptococcus pneumoniae [9] = assay: Antibacterial activity against penicillin-susceptible Streptococcus pneumoniae; procedure, shortened: as §1
Streptococcus pneumoniae [10] = assay: Antibacterial activity against penicillin-resistant Streptococcus pneumoniae; procedure, shortened: as §1
Streptococcus pneumoniae [11] = assay: Antibacterial activity against levofloxacin-resistant Streptococcus pneumoniae; procedure, shortened: as §1
Enterococcus faecalis = assay: Antibacterial activity against VanA-resistant Enterococcus faecalis; procedure, shortened: as §1
Prevotella corporis = assay: Antibacterial activity against Prevotella corporis; procedure, shortened: as §5
Prevotella sp. = assay: Antibacterial activity against Prevotella sp.; procedure, shortened: as §5
Neisseria meningitidis = assay: Antibacterial activity against Neisseria meningitidis
Procedure, shortened: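 MIC by broth microdilution in gonococcal broth, incubated at 35°C in 5% CO2. Reported as MIC range, MIC50 and MIC90.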

Streptococcus salivarius = assay: Antibacterial activity against Streptococcus salivarius; procedure, shortened: as §6
Streptococcus viridans = assay: Antibacterial activity against Streptococcus viridans; procedure, shortened: as §6
[12] = test system: Parabacteroides distasonis; assay: Antimicrobial activity against Bacteroides distasonis
Procedure, shortened: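 Anaerobic broth microdilution MIC following CLSI guidelines, in supplemented Brucella broth. Incubated at 35°C in a chamber under 5% CO2, 5% H2 and 90% N2. Read after 48 h.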

Work on C[C@H]1NCc2cc(-c3ccc4c(=O)c(C(=O)O)cn(C5CC5)c4c3OC(F)F)ccc21 [GARENOXACIN] yielded an MIC50 (Enterococcus faecium) of 8 µg/mL (≈ 18.8 µM), an MIC90 (Enterococcus faecium) of 16 µg/mL (≈ 37.5 µM) and an MIC50 (Listeria monocytogenes) of 0.25 µg/mL (≈ 0.586 µM). The MIC90 (Listeria monocytogenes) was 0.5 µg/mL (≈ 1.17 µM), the MIC50 (Legionella pneumophila) was 0.002 µg/mL (≈ 0.00469 µM) and the MIC90 (Legionella pneumophila) was 0.008 µg/mL (≈ 0.0188 µM). For the same compound, the MIC50 (Klebsiella aerogenes) was 2 µg/mL (≈ 4.69 µM), the MIC90 (Klebsiella aerogenes) was > 64 µg/mL and the MIC50 (Enterobacter cloacae) was 0.125 µg/mL (≈ 0.293 µM). The MIC90 (Enterobacter cloacae) was 2 µg/mL (≈ 4.69 µM), the MIC50 (Klebsiella pneumoniae [1]) was 0.25 µg/mL (≈ 0.586 µM) and the MIC90 (Klebsiella pneumoniae [1]) was 1 µg/mL (≈ 2.35 µM). The MIC50 (Klebsiella pneumoniae [2]) was 1 µg/mL (≈ 2.35 µM), the MIC90 (Klebsiella pneumoniae [2]) was 64 µg/mL (≈ 150 µM) and the MIC50 (Morganella morganii) was 2 µg/mL (≈ 4.69 µM). It also gave an MIC90 (Morganella morganii) of 32 µg/mL (≈ 75 µM), an MIC50 (Proteus mirabilis) of 0.5 µg/mL (≈ 1.17 µM) and an MIC90 (Proteus mirabilis) of 16 µg/mL (≈ 37.5 µM). The MIC50 (Burkholderia cepacia) was 32 µg/mL (≈ 75 µM), the MIC90 (Burkholderia cepacia) was > 64 µg/mL and the MIC50 (Pseudomonas aeruginosa) was 2 µg/mL (≈ 4.69 µM). The MIC90 (Pseudomonas aeruginosa) was > 64 µg/mL, the MIC50 [3] was 4 µg/mL (≈ 9.38 µM) and the MIC90 [3] was 8 µg/mL (≈ 18.8 µM). For the same compound, the MIC (Fusobacterium sp.) was 0.125 µg/mL (≈ 0.293 µM), the MIC [4] was 0.015 µg/mL (≈ 0.0352 µM) and the MIC [5] was 0.015 µg/mL (≈ 0.0352 µM). It also gave an MIC50 (Streptococcus pyogenes) of 0.125 µg/mL (≈ 0.293 µM), an MIC90 (Streptococcus pyogenes) of 0.25 µg/mL (≈ 0.586 µM) and an MIC50 (Clostridioides difficile) of 0.5 µg/mL (≈ 1.17 µM). It also gave an MIC90 (Clostridioides difficile) of 1 µg/mL (≈ 2.35 µM), an MIC50 [6] of 2 µg/mL (≈ 4.69 µM) and an MIC90 [6] of 4 µg/mL (≈ 9.38 µM). The MIC50 (Staphylococcus aureus) was 2 µg/mL (≈ 4.69 µM), the MIC90 (Staphylococcus aureus) was 2 µg/mL (≈ 4.69 µM) and the MIC [7] was 0.06 µg/mL (≈ 0.141 µM). For the same compound, the MIC50 [8] was 0.03 µg/mL (≈ 0.0704 µM), the MIC90 [8] was 0.06 µg/mL (≈ 0.141 µM) and the MIC (Staphylococcus warneri) was 0.03 µg/mL (≈ 0.0704 µM). The MIC50 (Alloiococcus otitis) was ≤ 0.001 µg/mL, the MIC90 (Alloiococcus otitis) was ≤ 0.001 µg/mL and the MIC50 (Streptococcus agalactiae) was 0.125 µg/mL (≈ 0.293 µM). The MIC90 (Streptococcus agalactiae) was 0.125 µg/mL (≈ 0.293 µM), the MIC50 (Streptococcus pneumoniae [9]) was 0.125 µg/mL (≈ 0.293 µM) and the MIC90 (Streptococcus pneumoniae [9]) was 0.125 µg/mL (≈ 0.293 µM). The MIC50 (Streptococcus pneumoniae [10]) was 0.03 µg/mL (≈ 0.0704 µM), the MIC90 (Streptococcus pneumoniae [10]) was 0.125 µg/mL (≈ 0.293 µM) and the MIC50 (Streptococcus pneumoniae [11]) was 1 µg/mL (≈ 2.35 µM). For the same compound, the MIC90 (Streptococcus pneumoniae [11]) was 2 µg/mL (≈ 4.69 µM), the MIC (Enterococcus faecalis) was 2 µg/mL (≈ 4.69 µM) and the MIC50 (Prevotella corporis) was 0.25 µg/mL (≈ 0.586 µM). The MIC90 (Prevotella corporis) was 1 µg/mL (≈ 2.35 µM), the MIC50 (Prevotella sp.) was 0.25 µg/mL (≈ 0.586 µM) and the MIC90 (Prevotella sp.) was 1 µg/mL (≈ 2.35 µM). The MIC50 (Neisseria meningitidis) was 0.004 µg/mL (≈ 0.00938 µM), the MIC90 (Neisseria meningitidis) was 0.004 µg/mL (≈ 0.00938 µM) and the MIC50 (Streptococcus salivarius) was 0.125 µg/mL (≈ 0.293 µM). It also gave an MIC90 (Streptococcus salivarius) of 0.25 µg/mL (≈ 0.586 µM), an MIC50 (Streptococcus viridans) of 0.125 µg/mL (≈ 0.293 µM) and an MIC90 (Streptococcus viridans) of 0.25 µg/mL (≈ 0.586 µM). It also gave an MIC50 [12] of 2 µg/mL (≈ 4.69 µM) and an MIC90 [12] of 4 µg/mL (≈ 9.38 µM).
